Assay results collected from several papers.
Lines come from different studies, so protocols differ. pIC50: −log10 of the molar value.
Effect on: cell growth or viability

| Structure (SMILES) | cell line | method | time | pIC50 |
| --- | --- | --- | --- | --- |
| N[C@@H](CC(=O)N1CCN(C(c2ccc(F)cc2)c2ccc(F)cc2)CC1)C(=O)N1Cc2ccccc2C1 | SKM-1 | ATP luminescence | 48 h | 6.46 |
| Cc1cc(NC(=O)c2cccc3cc(-c4cccc5[nH]nc(N)c45)ccc23)ccc1F | mouse BMDM | CCK-8 | 72 h | 7.03 |
| COC(=O)c1ccc(-n2nc(SC)nc2N)cc1 | RPE-1 | MTT | – | 4.43 |
| COc1cc(Nc2nccc(-c3cnn4nc(OC)ccc34)n2)cc(C(F)(F)F)c1 | RL95-2 | ATP luminescence | – | 6.00 |
| CN1c2ccccc2C(=O)N2[C@H](C(=O)Nc3ccc(C(=O)Nc4ccccc4N)cc3)Cc3c([nH]c4ccccc34)[C@@H]12 | HEL | – | – | 6.18 |
| FC(F)(F)c1ccc(C(c2c[nH]c3ccccc23)c2c[nH]c3ccccc23)cc1 | U2OS | ATP luminescence | 22 h | 4.90 |
| O=C(Nc1cc(OCCN2CCCC2)c2ccccc2n1)c1cc(OCCN2CCCC2)cc(C(=O)Nc2cc(OCCN3CCCC3)c3ccccc3n2)n1 | U2OS | ATP luminescence | 72 h | 5.68 |
| CC(C)C[C@H](NC(=O)[C@H](Cc1ccccc1)NC(=O)c1cnccn1)B(O)O | RL95-2 | ATP luminescence | – | 7.92 |
| CC1=CC(C)(C)N(Cc2ccccc2)c2ccc(O)cc21 | PLC5 | MTT | 72 h | 4.96 |
| COC(=O)C(C)n1c(C=O)ccc1CO (centres unmarked) | Hepa-1c1c7 | crystal violet | 48 h | < 4.00 |
| NCCCOc1cc(NC(=O)c2cccc(C(=O)Nc3cc(OCCCN)c4ccccc4n3)n2)nc2ccccc12 | U2OS | ATP luminescence | 72 h | 5.82 |
| COc1nc(OCc2cccc(-c3ccccc3)c2C)ccc1CNCCNC(C)=O | HCT-8 | MTT | – | 5.41 |
| COc1cccc2c1C(=O)c1c(O)c3c(c(O)c1C2=O)C[C@@](O)(C(=O)CO)C[C@@H]3O[C@H]1C[C@H](N)[C@H](O)[C@H](C)O1 | RPE-1 | MTT | – | 4.65 |
| COc1cc(C(=O)Nc2cc(OCCN3CCCC3)c3ccccc3n2)nc(C(=O)Nc2cc(OCCN3CCCC3)c3ccccc3n2)c1 | U2OS | ATP luminescence | 72 h | 5.80 |
| COc1ccc(O)c(/C=N/c2nc(Oc3ccccc3)nn2-c2ccc(C(=O)O)cc2)c1 | RPE-1 | MTT | – | 4.48 |
| CC(C)[C@H](N)C(=O)N1CCC[C@H]1B(O)O | NB-4 | ATP luminescence | 48 h | 7.00 |
| C#CCOc1cc(C(=O)Nc2cc(OCCCN)c3ccccc3n2)nc(C(=O)Nc2cc(OCCCN)c3ccccc3n2)c1 | U2OS | ATP luminescence | 72 h | 5.64 |
| CSc1nc(/N=C/c2cc(C)ccc2O)n(-c2ccc(C(=O)O)cc2)n1 | RPE-1 | MTT | – | 4.44 |
| CC[C@@H](C)[C@H](N)C(=O)N1Cc2ccccc2C1 | SKM-1 | ATP luminescence | 48 h | 6.74 |
| CSc1nc(/N=C/c2cc([N+](=O)[O-])ccc2O)n(-c2ccc(C(=O)O)cc2)n1 | RPE-1 | MTT | – | 4.62 |
| Cc1ccc(C(=O)Nc2ccc(Oc3cc4cnn(C)c4cc3-c3cn[nH]c3)c(F)c2)c(=O)n1-c1ccc(F)cc1 | Hs746T | ATP luminescence | – | 7.47 |
| NCCOc1cc(NC(=O)c2cccc(C(=O)Nc3cc(OCCN)c4ccccc4n3)n2)nc2ccccc12 | U2OS | ATP luminescence | 72 h | 6.15 |
| CSc1nc(/N=C/c2ccc(O)cc2)n(-c2ccc(C(=O)O)cc2)n1 | RPE-1 | MTT | – | 4.41 |
| NCCCOc1cc(NC(=O)c2cc(OCCN)cc(C(=O)Nc3cc(OCCCN)c4ccccc4n3)n2)nc2ccccc12 | U2OS | ATP luminescence | 72 h | 4.85 |
| O=C(O)c1ccc(-n2nc(Oc3ccccc3)nc2/N=C/c2cc([N+](=O)[O-])ccc2O)cc1 | RPE-1 | MTT | – | 4.57 |
| C#CCOc1cc(C(=O)Nc2cc(OCCN)c3ccccc3n2)nc(C(=O)Nc2cc(OCCN)c3ccccc3n2)c1 | U2OS | ATP luminescence | 72 h | 5.31 |
| COc1ccc(O)c(/C=N/c2nc(SC)nn2-c2ccc(C(=O)O)cc2)c1 | RPE-1 | MTT | – | 4.45 |
| NCCOc1cc(C(=O)Nc2cc(OCCN3CCCC3)c3ccccc3n2)nc(C(=O)Nc2cc(OCCN3CCCC3)c3ccccc3n2)c1 | U2OS | ATP luminescence | 72 h | 6.70 |
| COc1cc(-c2ncn(/C=C\C(=O)OC(C)C)n2)cc(C(F)(F)F)c1 | NB-4 | – | 72 h | 6.77 |
